The results in this text go back to ChEMBL document CHEMBL4732121, “Imidazo[1,2-a]quinoxalines for melanoma treatment with original mechanism of action” (Eur J Med Chem, 2021).

System in one series: not listed separately
Put plainly: Inhibition of pig brain tubulin polymerization at 5 uM measured after 45 mins by turbidimetry based spectrophotometric method relative to control. It is filed as tissue-based, Sus scrofa. Conditions: 0.75 h.
In the case of `CNc1nc2ccccc2n2c(-c3cccc(OC)c3)cnc12`, the “inhibition (INH)” value was 84%.

The next series deals with A-375. Description: Antiproliferative activity against human A-375 cells assessed as reduction in cell viability measured after 96 hrs by MTT assay. Conditions: Homo sapiens, A-375, 96 h. It is filed as functional, cell-based. Put shortly: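 A375 cells in RPMI-1640 with 10% heat-inactivated FBS, 2 mM L-glutamine and antibiotics, 37°C, 5% CO₂. Seeded at 5000 cells/well and attached overnight, then exposed to 10⁻⁵–3.2.10⁻⁹ M in 0.15% DMSO/medium for 96 h. MTT at 0.5 mg/ml final for 4 h, formazan dissolved in 10% SDS/0.01 M HCl, OD 570 nm. At least three experiments in triplicate; IC50 from sigmoidal dose–response curves.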
Background: Tetrazolium dyes change colour on reduction, which living cells bring about.
As usually defined, the IC50 is the midpoint of a concentration-inhibition curve. On to `CNc1nc2cc(OC(F)(F)F)ccc2n2c(-c3ccc(OC)c(OC)c3)cnc12`, for which the IC50 is 3.49 µM.

In the case of `CNc1nc2ccc(C(F)(F)F)cc2n2c(-c3ccc(O)c(O)c3)cnc12`, the IC50 is above 10 µM.

Consider `COc1ccc(-c2cnc3c(NCCNC(=O)OC(C)(C)C)nc4ccccc4n23)cc1OC`, for which the concentration for half-maximal inhibition (IC50) is above 10 µM.

Take `Nc1nccn2c(-c3ccc(O)c(O)c3)cnc12`: the IC50 was above 10 µM.

On to `CNc1nc2ccccc2n2c(Br)cnc12`, for which the IC50 is 2.35 µM.

Take `Nc1nc2ccccc2n2c(-c3ccc(O)c(O)c3)cnc12`: the IC50 was 0.06 µM.

In the case of `Oc1ccc(-c2cnc3c(N4CCNCC4)nc4ccccc4n23)cc1O`, the IC50 is above 10 µM.

As for `CNc1nccn2c(-c3ccc(OC)c(OC)c3)cnc12`, the IC50 is above 10 µM.

With `CN(C)c1nc2ccccc2n2c(-c3ccc(O)c(O)c3)cnc12`, the IC50 was 0.03 µM.

For `Oc1ccc(-c2cnc3c(O)nc4ccccc4n23)cc1O`, the IC50 is above 10 µM.

For `COc1ccc(-c2cnc3c(N)nccn23)cc1OC`, the IC50 is above 10 µM.

With `NCCNc1nc2ccccc2n2c(-c3ccc(O)c(O)c3)cnc12` [listing 1 of 2 here], the IC50 amounted to 1.28 µM.

Turning to `CNc1nc2ccccc2n2c(-c3cccc(OC)c3)cnc12`, the IC50 was 0.383 µM.

As to `CNc1nccn2c(-c3ccc(O)c(O)c3)cnc12`, the IC50 is above 10 µM.

Regarding `COc1ccc(-c2cnc3c(NCCCNC(=O)OC(C)(C)C)nc4ccccc4n23)cc1OC`, the IC50 was above 10 µM.

`CNc1nc2ccccc2n2c(-c3ccc(OC)c(OC)c3)cnc12`: the IC50 was 0.193 µM.

Regarding `COc1ccc(-c2cnc3c(OC)nc4ccccc4n23)cc1OC`, the IC50 was found to be 2.93 µM.

With `CNc1nc2ccccc2n2ccnc12`, the IC50 is above 10 µM.

Take `NCCCCCCNc1nc2ccccc2n2c(-c3ccc(O)c(O)c3)cnc12`: the half-maximal inhibitory concentration (IC50) is 5.69 µM.

Regarding `CNc1nc2cc(OC(F)(F)F)ccc2n2c(-c3ccc(O)c(O)c3)cnc12`, the IC50 turned out to be 0.199 µM.

Consider `COc1ccc(-c2cnc3c(NCCCCCCNC(=O)OC(C)(C)C)nc4ccccc4n23)cc1OC`, for which the IC50 was above 10 µM.

Turning to `CNc1nc2cc(C(F)(F)F)ccc2n2c(-c3ccc(O)c(O)c3)cnc12`, the IC50 was 6.91 µM.

Take `NCCCNc1nc2ccccc2n2c(-c3ccc(O)c(O)c3)cnc12`: the IC50 is 5.59 µM.

Regarding `COc1ccc(-c2cnc3c(N4CCN(C(=O)OC(C)(C)C)CC4)nc4ccccc4n23)cc1OC`, the IC50 was above 10 µM.

For the compound `COc1ccc(-c2cnc3c(N(C)C)nc4ccccc4n23)cc1OC`, the IC50 came out at 0.414 µM.

As to `CNc1nc2ccc(C(F)(F)F)cc2n2c(-c3ccc(OC)c(OC)c3)cnc12`, the IC50 was above 10 µM.

The series is the same for the next values; noted with them: a-375.
Regarding `NCCNc1nc2ccccc2n2c(-c3ccc(O)c(O)c3)cnc12` [listing 2 of 2 here], the IC50 is 1.7 µM.

The next series deals with MeWo. Put plainly: Antiproliferative activity against human MeWo cells assessed as reduction in cell viability measured after 96 hrs by MTT assay. It is filed as functional, cell-based.
Conditions: not given
Consider `CNc1nc2ccccc2n2c(-c3cccc(OC)c3)cnc12`, for which the IC50 came to 125 nM.

Another series relates to A2058. Description: Antiproliferative activity against human A2058 cells assessed as reduction in cell viability measured after 96 hrs by MTT assay. It is filed as functional, cell-based. The following applies: A2058, 96 h.
As to `CNc1nc2ccccc2n2c(-c3cccc(OC)c3)cnc12`, the IC50 turned out to be 185 nM.

The test system of another series is IPC-298. Put plainly: Antiproliferative activity against human IPC-298 cells assessed as reduction in cell viability measured after 96 hrs by MTT assay. It is filed as functional, cell-based. Conditions: IPC-298, 96 h.
In the case of `CNc1nc2ccccc2n2c(-c3cccc(OC)c3)cnc12`, the IC50 was determined as 469 nM.
